Laboratory results taken from ChEMBL document CHEMBL1158537, “Antibacterial activities of aminoglycoside antibiotics-derived cationic amphiphiles. Polyol-modified neomycin B-, kanamycin A-, amikacin-, and neamine-based amphiphiles with potent broad spectrum antibacterial activity” (2010).
Values after ≈ are worked out from the molar mass of the structure shown.

What was measured:
[1] = system: Stenotrophomonas maltophilia; assay: Antibacterial activity against Stenotrophomonas maltophilia CAN-ICU 62585 after 24 hrs by macrobroth dilution method; assay type: functional
Outline: (§1)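 Broth macrodilution was run following CLSI methodology against ATCC reference strains and clinical isolates from the Canadian Intensive Care Unit (CAN-ICU) study, with Gram-positive and Gram-negative organisms tested. The value is the minimum inhibitory concentration, reported in μg/mL.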

[2] = system: Streptococcus pneumoniae; assay: Antibacterial activity against Streptococcus pneumoniae ATCC 49619 after 24 hrs by macrobroth dilution method; assay type: functional; outline: as §1
[3] = system: Staphylococcus epidermidis; assay: Antibacterial activity against methicillin-resistant Staphylococcus epidermidis ATCC 14990 after 24 hrs by macrobroth dilution method; assay type: functional
[4] = system: Escherichia coli; assay: Antibacterial activity against Escherichia coli ATCC 25922 after 24 hrs by macrobroth dilution method; assay type: functional
Outline: (§2)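 Reference strains from the American Type Culture Collection were tested by broth macrodilution following CLSI methodology. The read-out was the minimum inhibitory concentration, reported in μg/mL. The same method was used for the Gram-positive and Gram-negative organisms.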

[5] = system: Escherichia coli; assay: Antibacterial activity against Escherichia coli CAN-ICU 63074 after 24 hrs by macrobroth dilution method; assay type: functional; outline: as §1
[6] = system: Staphylococcus epidermidis; assay: Antibacterial activity against Staphylococcus epidermidis […] after 24 hrs by macrobroth dilution method; assay type: functional; outline: as §1
[7] = system: Klebsiella pneumoniae; assay: Antibacterial activity against Klebsiella pneumoniae ATCC 13883 after 24 hrs by macrobroth dilution method; details: ATCC 13883, 24 h
[8] = system: Pseudomonas aeruginosa; assay: Antibacterial activity against Pseudomonas aeruginosa ATCC 27853 after 24 hrs by macrobroth dilution method; assay type: functional; outline: as §1
[9] = system: Escherichia coli; assay: Antibacterial activity against gentamicin-resistant Escherichia coli ATCC 6174 after 24 hrs by macrobroth dilution method; assay type: functional; outline: as §2
[10] = system: Acinetobacter baumannii; assay: Antibacterial activity against Acinetobacter baumannii CAN-ICU 63169 after 24 hrs by macrobroth dilution method; assay type: functional; outline: as §1
[11] = system: Staphylococcus aureus; assay: Antibacterial activity against Staphylococcus aureus ATCC 29213 after 24 hrs by macrobroth dilution method; assay type: functional; outline: as §2
[12] = system: Pseudomonas aeruginosa; assay: Antibacterial activity against Pseudomonas aeruginosa CAN-ICU 62308 after 24 hrs by macrobroth dilution method; assay type: functional; outline: as §1
[13] = system: Staphylococcus aureus; assay: Antibacterial activity against methicillin-resistant Staphylococcus aureus ATCC 33592 after 24 hrs by macrobroth dilution method; assay type: functional; outline: as §2

Molecule: NC[C@@H]1O[C@@H](O[C@H]2[C@H](O)[C@@H](O[C@H]3O[C@H](CO)[C@@H](O)[C@H](N)[C@H]3O)[C@H](N)C[C@@H]2N)[C@@H](O)[C@H](O)[C@H]1O [KANAMYCIN A]
- MIC ([1]; CAN-ICU 62585, 24 h): > 512 µg/mL
- MIC ([2]; ATCC 49619, 24 h): 8 µg/mL (≈ 16.5 µM)
- MIC ([3]; ATCC 14990, 24 h): 128 µg/mL (≈ 264 µM)
- MIC ([4]; ATCC 25922, 24 h): 8 µg/mL (≈ 16.5 µM)
- MIC ([5]; CAN-ICU 63074, 24 h): 32 µg/mL (≈ 66 µM)
- MIC [6]: 2 µg/mL (≈ 4.13 µM)
- MIC [7]: 1 µg/mL (≈ 2.06 µM)
- MIC ([8]; ATCC 27853, 24 h): > 512 µg/mL
- MIC ([9]; ATCC 6174, 24 h): 16 µg/mL (≈ 33 µM)
- MIC ([10]; CAN-ICU 63169, 24 h): 32 µg/mL (≈ 66 µM)
- MIC ([11]; ATCC 29213, 24 h): 4 µg/mL (≈ 8.26 µM)
- MIC ([12]; CAN-ICU 62308, 24 h): > 512 µg/mL
- MIC ([13]; ATCC 33592, 24 h): > 512 µg/mL

Molecule: NC[C@H]1OC(O[C@H]2[C@H](OCc3ccc(Cl)cc3)[C@@H](O[C@H]3O[C@H](COCc4ccc(Cl)cc4)[C@@H](OCc4ccc(Cl)cc4)[C@H](N)[C@H]3OCc3ccc(Cl)cc3)[C@H](N)C[C@@H]2N)[C@H](OCc2ccc(Cl)cc2)[C@@H](OCc2ccc(Cl)cc2)[C@@H]1OCc1ccc(Cl)cc1.O=C(O)C(F)(F)F (stereo not given in full)
- MIC ([1]; CAN-ICU 62585, 24 h): > 128 µg/mL
- MIC ([2]; ATCC 49619, 24 h): 64 µg/mL
- MIC ([3]; ATCC 14990, 24 h): 16 µg/mL
- MIC ([4]; ATCC 25922, 24 h): 128 µg/mL
- MIC ([5]; CAN-ICU 63074, 24 h): 64 µg/mL
- MIC [6]: 32 µg/mL
- MIC [7]: > 128 µg/mL
- MIC ([8]; ATCC 27853, 24 h): > 128 µg/mL
- MIC ([9]; ATCC 6174, 24 h): 128 µg/mL
- MIC ([10]; CAN-ICU 63169, 24 h): > 128 µg/mL
- MIC ([11]; ATCC 29213, 24 h): 32 µg/mL
- MIC ([12]; CAN-ICU 62308, 24 h): > 128 µg/mL
- MIC ([13]; ATCC 33592, 24 h): 32 µg/mL

Molecule: NC[C@@H]1O[C@H](O[C@H]2[C@@H](OCc3ccc(Cl)cc3)[C@H](O[C@@H]3[C@@H](OCc4ccc(Cl)cc4)[C@H](N)C[C@H](N)[C@H]3O[C@H]3O[C@H](CN)[C@@H](OCc4ccc(Cl)cc4)[C@H](OCc4ccc(Cl)cc4)[C@H]3N)O[C@@H]2COCc2ccc(Cl)cc2)[C@H](N)[C@@H](OCc2ccc(Cl)cc2)[C@@H]1OCc1ccc(Cl)cc1.O=C(O)C(F)(F)F
- MIC ([1]; CAN-ICU 62585, 24 h): > 128 µg/mL
- MIC ([2]; ATCC 49619, 24 h): 128 µg/mL
- MIC ([3]; ATCC 14990, 24 h): 64 µg/mL
- MIC ([4]; ATCC 25922, 24 h): 128 µg/mL
- MIC ([5]; CAN-ICU 63074, 24 h): 64 µg/mL
- MIC [6]: 32 µg/mL
- MIC [7]: 128 µg/mL
- MIC ([8]; ATCC 27853, 24 h): > 128 µg/mL
- MIC ([9]; ATCC 6174, 24 h): > 128 µg/mL
- MIC ([10]; CAN-ICU 63169, 24 h): > 128 µg/mL
- MIC ([11]; ATCC 29213, 24 h): 64 µg/mL
- MIC ([12]; CAN-ICU 62308, 24 h): > 128 µg/mL
- MIC ([13]; ATCC 33592, 24 h): 64 µg/mL

Molecule: NC[C@@H]1O[C@H](O[C@H]2[C@@H](OC(=O)Nc3ccc(Cl)cc3)[C@H](O[C@@H]3[C@@H](OC(=O)Nc4ccc(Cl)cc4)[C@H](N)C[C@H](N)[C@H]3O[C@H]3O[C@H](CN)[C@@H](OC(=O)Nc4ccc(Cl)cc4)[C@H](OC(=O)Nc4ccc(Cl)cc4)[C@H]3N)O[C@@H]2COC(=O)Nc2ccc(Cl)cc2)[C@H](N)[C@@H](OC(=O)Nc2ccc(Cl)cc2)[C@@H]1OC(=O)Nc1ccc(Cl)cc1.O=C(O)C(F)(F)F
- MIC ([1]; CAN-ICU 62585, 24 h): 128 µg/mL
- MIC ([2]; ATCC 49619, 24 h): 128 µg/mL
- MIC ([3]; ATCC 14990, 24 h): 32 µg/mL
- MIC ([4]; ATCC 25922, 24 h): > 256 µg/mL
- MIC ([5]; CAN-ICU 63074, 24 h): 256 µg/mL
- MIC [6]: 16 µg/mL
- MIC [7]: 256 µg/mL
- MIC ([8]; ATCC 27853, 24 h): > 256 µg/mL
- MIC ([9]; ATCC 6174, 24 h): > 256 µg/mL
- MIC ([10]; CAN-ICU 63169, 24 h): > 256 µg/mL
- MIC ([11]; ATCC 29213, 24 h): 64 µg/mL
- MIC ([12]; CAN-ICU 62308, 24 h): 256 µg/mL
- MIC ([13]; ATCC 33592, 24 h): 64 µg/mL

Molecule: GENTAMICIN
- MIC [1]: > 512 µg/mL
- MIC [2]: 4 µg/mL
- MIC [3]: 32 µg/mL
- MIC [4]: 1 µg/mL
- MIC [5]: 8 µg/mL
- MIC [6]: 0.25 µg/mL
- MIC [8]: 8 µg/mL
- MIC [9]: 128 µg/mL
- MIC [10]: 128 µg/mL
- MIC [11]: 1 µg/mL
- MIC [12]: 128 µg/mL
- MIC [13]: 2 µg/mL

Molecule: COC[C@H]1O[C@@H](O[C@@H]2[C@@H](OC)[C@H](N)C[C@H](N)[C@H]2O[C@H]2O[C@H](CN)[C@@H](OC)[C@H](OC)[C@H]2N)[C@H](OC)[C@@H]1O[C@H]1O[C@@H](CN)[C@@H](OC)[C@H](OC)[C@H]1N.O=C(O)C(F)(F)F
- MIC ([1]; CAN-ICU 62585, 24 h): > 256 µg/mL
- MIC ([2]; ATCC 49619, 24 h): > 256 µg/mL
- MIC ([3]; ATCC 14990, 24 h): > 256 µg/mL
- MIC ([4]; ATCC 25922, 24 h): > 256 µg/mL
- MIC ([5]; CAN-ICU 63074, 24 h): > 256 µg/mL
- MIC [6]: 256 µg/mL
- MIC [7]: > 256 µg/mL
- MIC ([8]; ATCC 27853, 24 h): > 256 µg/mL
- MIC ([9]; ATCC 6174, 24 h): > 256 µg/mL
- MIC ([10]; CAN-ICU 63169, 24 h): > 256 µg/mL
- MIC ([11]; ATCC 29213, 24 h): > 256 µg/mL
- MIC ([12]; CAN-ICU 62308, 24 h): > 256 µg/mL
- MIC ([13]; ATCC 33592, 24 h): > 256 µg/mL

Molecule: NC[C@H]1OC(O[C@H]2[C@H](OCc3ccccc3)[C@@H](O[C@H]3O[C@H](COCc4ccccc4)[C@@H](OCc4ccccc4)[C@H](N)[C@H]3OCc3ccccc3)[C@H](N)C[C@@H]2N)[C@H](OCc2ccccc2)[C@@H](OCc2ccccc2)[C@@H]1OCc1ccccc1.O=C(O)C(F)(F)F (stereo not given in full)
- MIC ([1]; CAN-ICU 62585, 24 h): > 64 µg/mL
- MIC ([2]; ATCC 49619, 24 h): 32 µg/mL
- MIC ([3]; ATCC 14990, 24 h): 8 µg/mL
- MIC ([4]; ATCC 25922, 24 h): 32 µg/mL
- MIC ([5]; CAN-ICU 63074, 24 h): 16 µg/mL
- MIC [6]: 4 µg/mL
- MIC [7]: > 64 µg/mL
- MIC ([8]; ATCC 27853, 24 h): > 64 µg/mL
- MIC ([9]; ATCC 6174, 24 h): 32 µg/mL
- MIC ([10]; CAN-ICU 63169, 24 h): > 64 µg/mL
- MIC ([11]; ATCC 29213, 24 h): 8 µg/mL
- MIC ([12]; CAN-ICU 62308, 24 h): > 64 µg/mL
- MIC ([13]; ATCC 33592, 24 h): 8 µg/mL
